Measured values published in PMC7249612 (Biochemistry, 2016).

Columns and labels:
[1] = test system: LoxA; assay: LoxA substrate preference; assay type: biochemical, Pseudomonas aeruginosa; conditions: initial rate at 10 μM substrate, pH 7.0, relative to AA
Summary of the method: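 His6-tagged LoxA was expressed in E. coli BL21(DE3), purified on Ni-NTA, and dosed by iron content. About 7 nM enzyme started each reaction. Each fatty acid substrate was C18 HPLC-purified and used at 10 μM in 25 mM HEPES pH 7.0 without Triton X-100. Initial rate of conjugated diene formation was followed at 234 nm (ε 25000 M−1cm−1) and expressed relative to the AA rate.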

[2] = test system: LoxA; assay: LoxA secondary product profile; assay type: biochemical, Pseudomonas aeruginosa; conditions: 10 μM substrate; for times slower relative to the Kcat with AA: pH 7.0
[3] = test system: P. aeruginosa biofilm growth; assay: Abiotic microtiter biofilm assay; assay type: cell-based, Pseudomonas aeruginosa; conditions: 1 μg LoxA protein added to loxA mutant or wild-type bacteria
Summary of the method: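 Wild-type PAO1 and loxA::Tn strains were grown overnight in Luria broth at 37 °C with 225 rpm shaking. Cultures were diluted 1:30 in minimal essential medium in 96-well plates, with or without 1 μg recombinant LoxA protein. Plates were incubated 24 h at 37 °C without agitation. Medium was removed, biofilms were washed and stained with crystal violet, and growth was read as absorbance at 550 nm.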

[4] = test system: P. aeruginosa biofilm growth on human airway epithelial cells; assay: Biotic biofilm assay on airway epithelial cells; assay type: cell-based, Pseudomonas aeruginosa; conditions: recombinant protein delivered to airway epithelial cells
Summary of the method: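 16HBE human bronchial epithelial cells were seeded at 7.4×10^4 per 6.5 mm transwell and polarized at air-liquid interface for 7 days. Cells were rinsed in MEM, and washed bacteria (wild-type PAO1 or loxA::Tn) were added at MOI 25–30. After 1 h, apical medium was replaced with MEM + 0.4% L-arginine for 5 h at 37 °C. Recombinant LoxA was added apically in MEM at increasing doses. Biofilms were released with 0.1% Triton X-100 and serially diluted for CFU/ml. Three experiments were run.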

CCCCC/C=C\C/C=C\C/C=C\C/C=C\CCCC(=O)O [AA, arachidonic acid]
% AA Rate (10 μM) [1]: 100% | Relative Kcat ([2]; Kcat of LoxA with AA set to 1, unitless): 1

CCCCC[C@H](O)/C=C/C=C\C/C=C\C/C=C\CCCC(=O)O [15-HETE]
times slower relative to the Kcat with AA [2]: 100,000 times

CCCCCC=CCC=CCC=CC=CC(CCCC(=O)O)OO (stereo not drawn) [5-HpETE, 5-hydroperoxyeicosatetraenoic acid]
times slower relative to the Kcat with AA [2]: 100,000 times

B1: LoxA protein: purified recombinant P. aeruginosa 15-lipoxygenase added to biofilm assays (protein, UniProt Q9I4G8 20-685, looked up)
Lipoxygenase LoxA: NDSIFFSPLKYLGAEQQRSIDASRSLLDNLIPPSLPQYDNLAGKLARRAVLTSKKLVYVWTENFGNVKGVPMARSVPLGELPNVDWLLKTAGVIVELIVNFVASLPASAAAQFERIATGLSGDLEAARQVHEALLEEAKNDPAAAGSLLLRFTELQTRVIAILTRVGLLVDDILKSASNLVTQRGQGDGLNRFRAVFGTLRLPEVADSFRDDEAFAYWRVAGPNPLLIRRVDALPANFPLGEEQFRRVMGADDSLLEAAASRRLYLLDYAELGKLAPSGAVDKLLTGTGFAYAPIALFALGKDRARLLPVAIQCGQDPATHPMFVRPAESESDLYWGWQMAKTVVQVAEENYHEMFVHLAQTHLVSEAFCLATQRTLAPSHPLHVLLAPHFEGTLFINEGAARILLPSAGFIDVMFAAPIQDTQATAGGNRLGFDFYRGMLPESLKARNVDDPLALPDYPYRDDGLLVWNAIRQWAADYVAVYYASDGDVTADVELAAWVGEVIGSGKVAGFRPITGRSQLVEVLTMVIFTASAQHAAVNFPQPSMMTYAPAICAMSAAPAPDSPSGKSEADWLKMMPPTLVALEKVNIYHLLGSVYHGRLGDYRQTGFPYAPVFSDRRVTASGGPLERFQARLKEVEATIRTRNQARRRPYEYLLPSRIPASTNI
effect on abiotic biofilm growth [3]: did not alter biofilm growth | effect on biotic biofilm growth of loxA transposon mutant [4]: This decrease could be complemented
